Bioassay records as filed in PubChem.
Compounds with a hit are over-represented: about 2.8% of the library has one in this group of screens.
CAL PDZ FP-1 – inhibitors of human CAL PDZ peptide binding; Q9HD26; inhibition, % at 24.9 µM; purified CAL PDZ, TMR-peptide fluorescence polarization, 1 h; hit rate 0.92% among 300,000;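 active = mean inhibition of at least 30% with at least half of replicates also reaching 30%; inconclusive = no clear call, values can overlap the other calls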;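 also: 0% = DMSO neutral control and 100% = excess unlabeled competitor peptide PRC23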
CAL PDZ FP-2 – human CAL PDZ-peptide interaction inhibition; Q9HD26; purified CAL PDZ, TMR-peptide fluorescence polarization, 1 h; inhibition, % at 20 µM; hit rate 0.02% among 330,000; AID 504414;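 active = highest replicate inhibition of at least 40%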;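 also: plate controls were DMSO neutral control wells for no effect and unlabeled competitor peptide control wells for full effect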
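Test system: purified CerCALP PDZ construct; Compound dosing: one concentration, 20 µM compound; Also added: TMR-labelled reporter peptide T*-PRC34 bound in PDZ groove; Read-out: inhibition from polarization loss; Controls: unlabelled peptide and DMSO controls; Signal: FP readout, S and P plane fluorescence; Incubation: 1 h at RT.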
SR-BI uptake up – enhances SR-BI lipid uptake from DiI-HDL; CHO ldlA[mSR-BI] cells, DiI-HDL uptake fluorescence, 3 h; 100 = double the neutral-control signal; activation, % at 12.5 µM; hit rate 0.096% among 320,000; AID 504775;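 active = mean replicate activation of at least 60% and every replicate at or above 60%; inconclusive = mean or all-replicate condition met, but not both; inactive = mean below 60% and not all replicates reaching 60%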;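 also: 0% = median plate neutral-control signal and 100% = twice that signal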
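Test system: SR-BI-overexpressing, LDLR-lacking CHO cells; Also added: labelled HDL, 10 µg/mL; Measured by: bottom-read cell fluorescence after medium removal, ex 550/em 595 nm; Timing: 3 h uptake period with compound, 37 °C; Buffer or medium: F12, 0.5% BSA, 25 mM HEPES; Doses: single compound concentration, delivered by pin transfer.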
dFosB act – mouse delta FosB homodimer activation. P13346. purified delta FosB, TAMRA-CDK5 oligo fluorescence polarization; percent of positive-control signal above neutral wells. activation, % at 25 µM. hit rate 0.99% among 340,000. AID 493131;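 active = mean activation above about 17%, with every replicate also reaching it, limit read from the data, passing the limit was not always enough; inconclusive = only one of the two conditions met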
Target sequence (P13346 whole entry, looked up): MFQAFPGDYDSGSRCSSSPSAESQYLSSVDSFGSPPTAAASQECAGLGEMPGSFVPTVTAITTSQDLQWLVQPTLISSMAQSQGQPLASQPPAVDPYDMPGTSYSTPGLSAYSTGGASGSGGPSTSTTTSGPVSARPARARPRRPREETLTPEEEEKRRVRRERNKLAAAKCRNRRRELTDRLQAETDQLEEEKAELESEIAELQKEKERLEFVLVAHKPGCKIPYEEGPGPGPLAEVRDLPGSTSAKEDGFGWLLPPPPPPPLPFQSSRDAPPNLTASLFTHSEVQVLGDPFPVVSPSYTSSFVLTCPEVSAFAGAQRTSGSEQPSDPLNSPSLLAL
SR-BI HDL uptake – blocks mouse SR-BI lipid uptake from DiI-HDL. Q61009. ldlA[mSR-BI] CHO cells, DiI-HDL uptake fluorescence, 3 h. inhibition, % at 12.5 µM. hit rate 0.96% among 320,000;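 active = mean replicate inhibition of at least 70% and a set share of replicates each scoring 70 or more; inconclusive = meets just one of the two criteria; inactive = fails both criteria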;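 also: 0% = median of neutral control wells and 100% = median of positive control wells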
* hit, by the source's call; i = inactive; u = inconclusive; x = no result shown; + = active, no number.

SMILES	CAL PDZ FP-1	CAL PDZ FP-2	SR-BI uptake up	dFosB act	SR-BI HDL uptake
CCN(CC)CCCNC(=O)c1nn2c(C(F)(F)F)cc(-c3ccccc3)nc2c1Cl	-7	-1	-46	-7	46
COc1ccc(Cl)c(OC)c1C(=O)NC(=O)Nc1nc(C)nc(C)n1	-1	-3	6	2	-6
CN1C=CC=C/C1=C1\SC(=S)N(N)C1=O	-2	0	14	3	-14
O=C(COC(=O)C1CC2C=CC1C2)NCCc1ccccc1 (centres undefined)	9	0	240*	-1	-240
O=C(NCc1ccc2c(c1)OCO2)C(=O)Nc1cc2c3c(c1)CC(=O)N3CCC2	-6	-3	-20	-2	20
Cc1ccc(C)c(OCC(=O)Nc2ccc3c(c2)OCO3)c1	-3	-1	x	-19	x
CCCCC(=O)Nc1ccc2c(c1)nc(CN1CCN(C(=O)OCC)CC1)n2C	-3	0	14	-2	-14
CS(=O)(=O)c1ccc(Cl)c(NC(=O)Cc2ccsc2)c1	-8	-1	16	0	-16
Cc1ccc(NC(=S)Nc2ccc(OC(F)F)c(Cl)c2)cc1F	66*	0	3	-7	-3
Cc1nn(-c2cccc(Cl)c2)c2nc(C(F)(F)F)[nH]c(=O)c12	43*	-2	-4	3	4
COc1ccc(OC)c(NC(=O)Nc2cccc3ccccc23)c1	0	-2	-67	2	67
CCOc1cc(-c2noc(CCC(=O)Nc3cccnc3)n2)ccc1OC	-4	-1	21	-4	-21
CC(OC(=O)CN1C(=O)c2ccccc2C1=O)C(=O)N(C)c1ccccc1 (centres undefined)	0	-3	12	-9	-12
O=S(=O)(c1ccc(Br)cc1)N1CCN=C1SCc1cccnc1	45*	-1	-18	-2	18
Cc1[nH]n(-c2ccccc2)c(=O)c1C=Nc1ccc(S(=O)(=O)N=C(N)N)cc1	-4	1	5	26*	-5
Cc1cc(N2CCCC2)ccc1NC(=O)COc1ccccc1	-7	-2	-72	8	72*
CC(C(=O)c1ccccc1)n1c(N2CCOCC2)nc2c1c(=O)n(C)c(=O)n2C (centres undefined)	0	-1	63*	-7	-63
CC(C)NC(=O)COc1coc(CN2CCN(c3ccccc3F)CC2)cc1=O	60*	-1	8	1	-8
CCn1c(SCC(=O)Nc2nonc2C)nnc1-c1ccoc1C	-5	x	3	1	-3
O=C(Nc1ccc(F)cc1)c1cc(Cl)sc1Cl	87*	27	16	2	-16
O=C(COC(=O)c1cc(Br)ccc1O)Nc1ccc2c(c1)OCCO2	x	0	6	23*	-6
CCc1ccc(NC2=CC(=O)CC(c3ccco3)C2)cc1 (centres undefined)	50*	-1	-21	-3	21
COc1ccc(N2CCN(C(=O)Cn3nnc(-c4ccccc4N)n3)CC2)cc1	-2	-1	-83	0	83*
COc1ccc(-c2cc(C(=O)N/N=C/c3ccc(OC)c(COCC(F)(F)C(F)F)c3)c3ccccc3n2)c(OC)c1	-1	0	-80	-6	80*
O=C(NC(=S)Nc1cccc(NC(=S)NC(=O)c2ccccc2)c1)c1ccccc1	-6	0	-72	-5	72*
SMILES	CAL PDZ FP-1	CAL PDZ FP-2	SR-BI uptake up	dFosB act	SR-BI HDL uptake
Cc1ccc(S(=O)(=O)Nc2ccccc2N2CCCCC2)cc1	-3	0	16	-3	-16
Oc1c(Br)cc(Br)cc1/C=N/NC(=S)N[C@H]1CC2C=CC1C2 (some centres undefined)	1	0	-78	-6	78*
COc1ccc(NC(=O)NCc2cccn2C)c(OC)c1	2	0	-85	-2	85*
CCCCOc1ccc(NC(=O)Nc2nnc(C)s2)cc1	60*	0	5	0	-5
CCCCCCOC(=O)c1ccc(N)cc1	-2	-1	9	-1	-9
O=C1NC(=O)N(Cc2ccccc2)CC1Br (centres undefined)	31*	-1	10	-5	-10
Cc1ccc(CN2CCCN(Cc3c(C)cc(C)cc3C)S2(=O)=O)cc1	2	0	20	-2	-20
CC(C)N(CCNC(=O)COc1ccc2oc3c(c2c1)CCCC3)C(C)C	-5	-4	12	-3	-12
Cc1nnsc1C(=O)Nc1cccc(Cl)c1	74*	-1	6	3	-6
COCn1c(-c2ccc(OC)cc2)nc2ccccc21	107*	x	-11	1	11
COc1cccc(-c2nc(CS(=O)(=O)CC(=O)N3CCN(C)CC3)c(C)o2)c1	0	0	24	-5	-24
Cc1nc2ccc(NC(=O)c3cccs3)cc2s1	-5	-5	-14	-12	14
COn1c(-c2ccccc2)nc2c1CCc1c-2no[n+]1[O-]	-2	-1	5	5	-5
Cc1ccccc1NC(=O)C(Cl)=C(Cl)Cl	0	-2	12	-5	-12
S=C1NC[C@H](CC2CCCCC2)N1CC1CCCCC1	-2	-1	-6	-1	6
O=C(Nc1cccnc1)c1cc(-c2ccc(Br)cc2)on1	x	0	0	4	0
C/C(CC(=O)Nc1cccnc1)=N\NC(=O)C(C)Oc1ccc(Cl)cc1Cl (centres undefined)	x	-1	-4	4	4
COc1ccc(-c2nnc(SCC(=O)Nc3ccccc3OC)o2)cc1	x	-3	9	0	-9
Cc1cccc(OCC(=O)N2CCCc3ccccc32)c1	71*	11	20	-5	-20
COC(=O)CN(c1ccc(OC)cc1)S(=O)(=O)c1ccc(OC)c(OC)c1	11	0	-12	-5	12
CCCCNC(=O)CN1C(=O)c2cccc(N)c2C1=O	66*	-1	3	1	-3
CCC1CCCCN1CCCNC(=O)c1cc2c(=O)[nH]c3ccccc3c2n1C (centres undefined)	5	-1	-34	-12	34
O=C(COC(=O)c1cc([N+](=O)[O-])ccc1N1CCOCC1)Nc1cc(F)ccc1F	-2	-1	-85	-1	85*
Cc1ccc(-c2c(C(=O)N/N=C/c3ccc(OC(C)C)cc3)nnn2-c2nonc2N)cc1	-4	-3	-78	1	78*
COc1ccc(OCc2nc(N)nc(Nc3ccccc3)n2)cc1	-4	-1	-6	-8	6
